The values below come from PMC8530978 (Bioorganic chemistry, 2021).

The subject of test [1] is HeLaM cells. Nature of the test: Chromosome drops to determine mitotic index. It is filed as cell-based. As to conditions: 10 μM, after release from thymidine block. An outline of the steps:
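HeLaM cells held in S phase with a single 2 mM thymidine block overnight, washed in PBS and released into test compound for about 9 h, then given ZM447439 for 90 min. Attached and floating cells were pooled, trypsinized, swollen in 0.075 M KCl (10 min, 37 °C), fixed in methanol:acetic acid 3:1 and dropped onto slides. DAPI stain. Mitotic index scored blinded over at least three experiments.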

In another test the test system is HCT 116 cells. Description: MTS reduction assay, antiproliferative activity on HCT 116. The test is classed as cell-based. To be noted: Homo sapiens, HCT-116, 96 h. The essentials: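 HCT116 cells grown in McCoy's 5A with 10% FBS (37 °C, 5% CO2), seeded at 3 × 10^3/well in triplicate and left to adhere overnight. Exposed to test compound at 0.01–100 μM, or DMSO, for 96 h. MTS reagent added for 2 h at 37 °C; absorbance read at 490 nm. Curves of log(concentration) vs response fitted with a variable Hill slope.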
On the technique in general: Formazan colour is commonly taken as a measure of viable cells.

Test [2] concerns NCI sixty human tumor cell line panel. Nature of the test: NCI sixty human tumor cell line panel, single dose 10 μM. It is filed as cell-based. To be noted: Homo sapiens, read-out: Mean % growth at 10 μM.
In test [3] the target is tubulin heterodimers, purified from porcine brain (Sus scrofa, UniProt P02554). Description: Turbidity-based tubulin polymerization assay. As to conditions: for Vmax of tubulin polymerization: 37 °C, exponential phase (DMSO 10 mOD/min). It is filed as biochemical.
Sequence of tubulin heterodimers, purified from porcine brain (P02554 whole entry): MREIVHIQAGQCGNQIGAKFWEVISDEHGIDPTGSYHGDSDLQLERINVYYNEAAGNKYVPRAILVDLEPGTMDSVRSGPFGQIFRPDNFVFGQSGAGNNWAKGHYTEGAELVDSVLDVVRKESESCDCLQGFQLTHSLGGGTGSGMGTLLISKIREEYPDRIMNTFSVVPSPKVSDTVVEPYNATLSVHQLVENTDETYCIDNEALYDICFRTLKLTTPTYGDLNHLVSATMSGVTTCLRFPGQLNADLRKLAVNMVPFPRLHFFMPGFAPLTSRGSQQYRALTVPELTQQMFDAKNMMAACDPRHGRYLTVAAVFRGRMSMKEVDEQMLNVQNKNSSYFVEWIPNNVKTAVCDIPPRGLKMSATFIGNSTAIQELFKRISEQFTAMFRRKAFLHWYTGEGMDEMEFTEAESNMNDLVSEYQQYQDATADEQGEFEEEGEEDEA
Sequence of tubulin heterodimers, purified from porcine brain (P02550 whole entry partner): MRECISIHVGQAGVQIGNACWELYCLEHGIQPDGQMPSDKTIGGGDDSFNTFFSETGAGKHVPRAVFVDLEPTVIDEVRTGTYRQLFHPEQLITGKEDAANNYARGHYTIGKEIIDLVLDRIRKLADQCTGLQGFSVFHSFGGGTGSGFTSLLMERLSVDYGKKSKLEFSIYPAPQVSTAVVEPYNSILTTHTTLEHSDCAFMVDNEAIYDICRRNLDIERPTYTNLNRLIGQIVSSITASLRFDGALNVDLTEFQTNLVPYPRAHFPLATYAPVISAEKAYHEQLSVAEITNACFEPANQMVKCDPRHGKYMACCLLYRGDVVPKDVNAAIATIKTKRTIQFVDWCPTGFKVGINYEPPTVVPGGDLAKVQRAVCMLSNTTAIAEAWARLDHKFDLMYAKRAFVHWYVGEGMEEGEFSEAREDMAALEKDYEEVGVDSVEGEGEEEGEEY
For test [4], the system named is HeLaM cells. Description: Flow cytometry cell cycle analysis. To be noted: for cells in G2/M: 48 hours, subG1 excluded (DMSO 10%); for subG1 population: 72 hr post treatment (DMSO 14%). The test is classed as cell-based. An outline of the steps: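 5 × 10^5 HeLaM cells plated, treated next day with test compound or DMSO for 24, 48 or 72 h. All cells (floating and attached) collected and fixed in 70% ethanol (final). […] 10 μg/ml, 30 min, 37 °C, then propidium iodide in PBS + 2% FBS. SubG1 gated; subG1 excluded before modeling live-cell cycle distribution.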

In test [5] the test system is histone H3 acetylation and tubulin acetylation in HCT116 cells. Description: Western blot of histone H3 and tubulin acetylation in HCT116 cells. It is filed as cell-based, human. As to conditions: HCT116, 24 h, IPEs up to highest concentration 25 μM. An outline of the steps:
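HCT116 cells (2 × 10^6 per T-25 flask) adhered overnight, then given test compound at 1, 10 or 25 μM, or DMSO, for 24 h. Lysed in RIPA; protein measured by BCA. Acetyl-histone H3 and acetyl-tubulin immunoblotted, detected with fluorescent secondary antibodies on an Odyssey scanner.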
A general note: A western blot detects proteins with antibodies after separation by electrophoresis.

The subject of test [6] is HDAC8-null and control HCT116 cells. Nature of the test: Cytotoxicity in HDAC8-null versus control HCT116 cells. It is filed as cell-based, human. To be noted: 10 μM.
Test [7] has as its system HeLaM cells expressing mcherry-α-tubulin. Description: Spindle reassembly after recovery from cold shock. The test is classed as cell-based. To be noted: 8 minutes post-rewarming, versus control. An outline of the steps: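 HeLaM clone stably expressing mCherry-α-tubulin, treated with test compound or DMSO for 30 min at 37 °C, chilled 30 min at 4 °C, then rewarmed at 37 °C. Fixed at 0, 4, 8 and 20 min after rewarming; wide-field fluorescence imaging. Four repeats, 10–30 cells per condition per experiment. Blinded 8-min images scored, and spindle outlines traced to quantify morphology.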

The test system of test [8] is purified HDAC isoforms (HDAC1, 2, 3, 8 and HDAC6). Nature of the test: Single concentration. It is filed as biochemical. As to conditions: 100 μM, HDAC1, 2, 3, 8 and 6. The essentials:
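Recombinant HDAC1, 2, 3, 6 or 8 (1 μL of enzyme stock at 3, 1, 30, 35 or 70 ng/μL respectively) in HDAC-Glo buffer, incubated 3 h at room temperature with test compound in DMSO. HDAC-Glo reagent then added; luminescence read every 3 min for 30 min. Peak signal corrected against a no-enzyme background and divided by the no-inhibitor signal to give % activity remaining.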

For test [9], the system named is mitotic spindle of HeLaM cells. The test is classed as cell-based. As to conditions: compound 10 μM + MG132 + ZM447439 (DMSO+MG132+ZM447439 3%).
Test [10] has as its system acetylation of SMC3 in HeLaM cells. Nature of the test: Western blot of SMC3 acetylation in HeLaM cells. To be noted: overnight treatment. The test is classed as cell-based. An outline of the steps:
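Acetylated SMC3 detected by immunoblot with an anti-acetyl-SMC3 antibody, HRP-conjugated secondary antibody and enhanced chemiluminescence, imaged on film.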

In a further test the target is HDAC1 (Homo sapiens, UniProt Q13547). Description: HDAC-Glo inhibitor testing with recombinant HDAC1. It is filed as biochemical.
Sequence of HDAC1 (Q13547 whole entry): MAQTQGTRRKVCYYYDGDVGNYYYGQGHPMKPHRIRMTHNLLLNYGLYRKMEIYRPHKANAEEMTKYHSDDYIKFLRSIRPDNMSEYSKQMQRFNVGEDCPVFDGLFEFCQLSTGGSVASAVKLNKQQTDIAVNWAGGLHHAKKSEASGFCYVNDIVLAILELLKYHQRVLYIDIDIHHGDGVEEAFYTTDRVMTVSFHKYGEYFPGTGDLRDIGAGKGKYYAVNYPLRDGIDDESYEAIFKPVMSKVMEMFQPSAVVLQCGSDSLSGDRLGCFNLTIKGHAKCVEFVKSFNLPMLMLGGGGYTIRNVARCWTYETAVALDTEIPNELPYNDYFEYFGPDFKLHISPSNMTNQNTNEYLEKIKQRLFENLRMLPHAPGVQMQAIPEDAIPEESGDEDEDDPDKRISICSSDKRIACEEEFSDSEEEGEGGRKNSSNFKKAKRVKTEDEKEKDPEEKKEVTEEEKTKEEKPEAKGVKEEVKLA
The target in another test is HDAC2 (Homo sapiens, UniProt Q92769). Description: HDAC-Glo inhibitor testing with recombinant HDAC2. It is filed as biochemical.
Sequence of HDAC2 (Q92769 whole entry): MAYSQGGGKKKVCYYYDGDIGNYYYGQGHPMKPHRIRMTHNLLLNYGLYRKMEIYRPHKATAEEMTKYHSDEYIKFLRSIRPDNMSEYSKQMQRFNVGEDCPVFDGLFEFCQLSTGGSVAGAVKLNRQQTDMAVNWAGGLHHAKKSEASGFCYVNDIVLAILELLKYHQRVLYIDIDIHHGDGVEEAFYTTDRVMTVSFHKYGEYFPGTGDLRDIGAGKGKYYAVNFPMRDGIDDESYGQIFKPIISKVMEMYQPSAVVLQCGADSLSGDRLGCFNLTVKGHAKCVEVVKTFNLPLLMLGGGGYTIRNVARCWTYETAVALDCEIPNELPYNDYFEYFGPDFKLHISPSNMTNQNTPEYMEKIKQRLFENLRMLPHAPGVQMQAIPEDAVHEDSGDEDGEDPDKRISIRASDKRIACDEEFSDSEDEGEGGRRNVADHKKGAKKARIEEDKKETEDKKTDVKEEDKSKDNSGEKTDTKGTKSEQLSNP
The target of the next test is T1, HDAC6 (Homo sapiens, UniProt Q9UBN7).
T1 sequence (Q9UBN7 1-1215): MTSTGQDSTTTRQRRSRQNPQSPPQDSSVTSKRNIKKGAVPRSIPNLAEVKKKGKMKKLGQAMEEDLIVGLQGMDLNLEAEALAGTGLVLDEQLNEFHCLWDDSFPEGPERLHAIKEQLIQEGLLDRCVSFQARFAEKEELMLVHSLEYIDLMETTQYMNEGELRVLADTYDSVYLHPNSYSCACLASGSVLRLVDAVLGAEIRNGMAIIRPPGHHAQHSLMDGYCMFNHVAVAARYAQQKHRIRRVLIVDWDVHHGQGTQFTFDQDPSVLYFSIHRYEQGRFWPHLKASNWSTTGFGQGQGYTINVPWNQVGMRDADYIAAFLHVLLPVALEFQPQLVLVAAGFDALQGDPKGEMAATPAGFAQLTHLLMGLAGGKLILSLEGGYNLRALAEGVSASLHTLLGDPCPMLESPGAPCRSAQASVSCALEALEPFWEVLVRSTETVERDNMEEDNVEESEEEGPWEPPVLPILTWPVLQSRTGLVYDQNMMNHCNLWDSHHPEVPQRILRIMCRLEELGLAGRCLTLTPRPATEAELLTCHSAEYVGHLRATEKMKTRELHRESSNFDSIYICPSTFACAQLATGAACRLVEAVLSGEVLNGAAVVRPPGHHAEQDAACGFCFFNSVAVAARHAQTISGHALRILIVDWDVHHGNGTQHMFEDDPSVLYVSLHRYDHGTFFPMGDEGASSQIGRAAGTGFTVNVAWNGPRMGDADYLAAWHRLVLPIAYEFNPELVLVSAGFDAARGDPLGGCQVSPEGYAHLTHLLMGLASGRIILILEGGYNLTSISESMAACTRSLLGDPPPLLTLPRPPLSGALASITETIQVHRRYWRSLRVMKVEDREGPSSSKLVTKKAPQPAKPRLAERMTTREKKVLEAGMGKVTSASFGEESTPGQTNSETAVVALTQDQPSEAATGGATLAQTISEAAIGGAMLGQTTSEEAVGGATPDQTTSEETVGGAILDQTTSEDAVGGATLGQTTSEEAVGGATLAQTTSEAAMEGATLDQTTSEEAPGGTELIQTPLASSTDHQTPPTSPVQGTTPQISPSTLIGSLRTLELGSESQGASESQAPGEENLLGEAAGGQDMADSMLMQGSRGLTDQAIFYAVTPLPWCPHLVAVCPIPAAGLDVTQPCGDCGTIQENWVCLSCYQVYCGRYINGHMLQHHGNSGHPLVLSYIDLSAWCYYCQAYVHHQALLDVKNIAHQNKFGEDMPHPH
Nature of the test: HDAC-Glo inhibitor testing with recombinant HDAC6. It is filed as biochemical.

Test [11] has as its system HeLaM cells. Nature of the test: Phase contrast time lapse microscopy, mitotic duration. It is filed as cell-based. As to conditions: asynchronous HeLaM cells, images every 12 min.

As to `O=C(Cc1ccc(/C=C/C(=O)c2ncc[nH]2)cc1)Nc1ccc(F)cc1` [IPE-7, (E)-2-(4-(3-(1H-Imidazol-2-yl)-3-oxoprop-1-en-1-yl)phenyl)-N-(4-fluorophenyl)acetamide], the “mitotic arrest (mitotic index)” value with HeLaM cells [1] is “arrested cells in mitosis”. Growth in the test with HCT 116 cells was halved (GI50) at 6.95 µM. In test [2], the activity at 10 µM came out at 27.5%. Moreover, the “Vmax of tubulin polymerization” value in [3] (10 μM compound) stood at 5.5 mOD/min. Further, in test [3] (50 μM compound), the “Vmax of tubulin polymerization” value was determined as 4.5 mOD/min. The “microtubule depolymerization upon cooling” value in test [3] (50 μM, cooling to ~15°C) is given as “Depolymerization was accelerated”. In addition, in the test on HeLaM cells [4], the “cells in G2/M” value came to 36% and the subG1 population came out at 58%. Besides, in [5], the “global histone H3 acetylation and tubulin acetylation” value was “no increase in global histone acetylation or tubulin acetylation”. In test [6], the “cell killing of parental and HDAC8-null cells” value was “both parental and HDAC8-null cells were killed”. Moreover, the abnormal spindles entry in test [7] was “significantly more abnormal spindles”. Moreover, the “activity remaining, each HDAC isoform” value in test [8] is 20–80%. The spindle collapse in test [9] was determined as 97%. In addition, the SMC3 acetylation result in test [10] is recorded as “no effect on SMC3 acetylation”.

Regarding `O=C(Cc1ccc(/C=C/C(=O)c2ncc[nH]2)cc1)Nc1ccc(Cl)cc1` [IPE-8, (E)-2-(-4(3-(1H-imidazol-2-yl)-3-oxoprop-1-en-1-yl)phenyl)-N-(4-chlorophenyl)acetamide], the IC50 on HDAC1, at HDAC2 and on HDAC6 was over 100 µM throughout. This compound also had a 50% growth inhibitory concentration (GI50) in the test on HCT 116 cells of 5.14 µM. The activity at 10 µM in test [2] was 21.1%. Moreover, the “cells in G2/M” value in the test on HeLaM cells [4] came to 33%. The subG1 population in the test with HeLaM cells [4] came to 59%. For the same compound, the “activity remaining, each HDAC isoform” value in test [8] is recorded as 20–80%. Further, the SMC3 acetylation result in [10] is given as “no effect on SMC3 acetylation”.

As to `COc1ccc(Cn2ccc3ccc(C(=O)NO)cc32)cc1` [PCI34051, reference compound], in the test with HeLaM cells [11], the “mitotic duration / mitotic arrest” value worked out at 1.5 h. The spindle collapse entry in test [9] was “did not produce the same aberrant spindle”. Besides, in test [10], the SMC3 acetylation entry is given as “an increase in SMC3 acetylation”.

Broadly, the GI50 is the concentration that inhibits growth by half. Low values mean greater sensitivity of the cells, high ones lower sensitivity of the cells. By IC50 is commonly meant the midpoint of a concentration-inhibition curve.
